Drawing on ChEMBL document CHEMBL2146361, “Identification of novel α7 nicotinic receptor ligands by in silico screening against the crystal structure of a chimeric α7 receptor ligand binding domain” (Bioorg Med Chem, 2012), this text covers pKi, pKd and Ki for ten compounds.

The structures appear in SMILES notation.

Neuronal acetylcholine receptor subunit alpha-7, sequence (P36544 23-502 limits assumed): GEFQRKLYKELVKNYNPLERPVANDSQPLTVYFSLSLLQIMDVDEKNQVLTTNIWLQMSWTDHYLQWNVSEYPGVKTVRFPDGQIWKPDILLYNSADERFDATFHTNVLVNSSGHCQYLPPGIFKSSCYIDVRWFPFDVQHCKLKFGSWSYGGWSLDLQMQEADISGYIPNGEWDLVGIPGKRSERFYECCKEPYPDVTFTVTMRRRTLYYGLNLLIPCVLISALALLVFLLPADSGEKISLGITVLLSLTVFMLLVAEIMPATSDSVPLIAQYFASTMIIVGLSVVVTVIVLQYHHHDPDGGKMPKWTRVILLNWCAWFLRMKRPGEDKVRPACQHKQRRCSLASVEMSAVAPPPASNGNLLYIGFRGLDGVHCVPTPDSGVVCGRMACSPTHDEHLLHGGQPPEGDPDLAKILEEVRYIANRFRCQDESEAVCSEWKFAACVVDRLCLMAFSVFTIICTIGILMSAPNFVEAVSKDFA

The target of the experiment is Neuronal acetylcholine receptor subunit alpha-7 (Homo sapiens, UniProt P36544). Kind of experiment: Displacement of [3H]epibatidine from chimeric human alpha7-5-HT3A receptor expressed in HEK293 cells after 2 hrs by scintillation counter analysis. Type of experiment: cell-based. The essentials:
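HEK293 cells grown in DMEM:F12 with 10% fetal calf serum at 37 °C, 7% CO₂, transiently transfected (PEI) and harvested after 2–3 days. 50 μg membranes incubated in 10 mM HEPES pH 7.4 with 3 nM [³H]epibatidine, ≥2 h at 4 °C, 10-point competition; non-specific binding with 3 mM (−)-nicotine.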
For orientation: In a radioligand displacement assay an active substance lowers the binding of a labelled ligand.
`N#CCOCC(O)C[n+]1ccccc1` (configuration not stated) had a pKi of 5.6.

On to `Clc1ccc(C2CC3CCC2N3)cn1` (configuration not stated) [EPIBATIDINE], for which the pKd worked out at 8.2.

For `COc1cc2c(cc1OC)C1CC(c3ccccc3)CCN1CC2` (configuration not stated), the pKi is 5.8.

Take `CN1CCc2[nH]c3ccccc3c2C1`: the pKi was 5.2.

On to `CC1C(c2ccccc2)NC(c2ccccc2)C(C)C1(C)O` (configuration not stated), for which the negative-log Ki (pKi) is 5.4.

`CC1CCN2CCc3c([nH]c4ccccc34)C2C1` (configuration not stated) showed an inhibition constant Ki of 400 nM and a pKi of 6.4.

`CC1CCN(CC(O)COc2ccc(-c3ccccc3)cc2)CC1` (configuration not stated) showed a pKi of 5.7.

On to `CC1CC2(CCCCCC2)NCc2ccccc21` (configuration not stated), for which the pKi stood at 5.1.

`CC1/C(=N/O)CC(c2ccccc2)N(C)C1c1ccccc1` (configuration not stated) registered a negative-log Ki (pKi) of 5.3.

`c1ccc(C2CN3CCC2CC3)cc1` (configuration not stated) showed an inhibition constant (Ki) of 200 nM and a pKi of 6.7.

A word on the pKi: it is the negative decadic logarithm of the Ki, by convention in mol/L. A word on the pKd: it is −log10 of the Kd, conventionally taken in molar units. High values mean a small Kd, low ones a large Kd. The Ki is a measure of affinity in units of concentration, obtained from inhibition or displacement.
